Only some compounds are listed: those with a hit (about 1.2% of all), similar ones and a draw of the others.
proCasp7 act = activates human procaspase-7, counter-screen for procaspase-3 activators. P55210. recombinant procaspase-7, Ac-DEVD-pNA absorbance 405 nm; D23A/D198A/D206A triple mutant, cannot self-cleave; scale: DMSO 0, 5 µM enzyme 100. activation, % at 8.5 µM. actives 0.093% (n = 330,000);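 active means percent activation above the screen-wide mean plus 3 SD, cut at about 25% in these data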
Target sequence (P55210 whole entry D23A/D198A/D206A): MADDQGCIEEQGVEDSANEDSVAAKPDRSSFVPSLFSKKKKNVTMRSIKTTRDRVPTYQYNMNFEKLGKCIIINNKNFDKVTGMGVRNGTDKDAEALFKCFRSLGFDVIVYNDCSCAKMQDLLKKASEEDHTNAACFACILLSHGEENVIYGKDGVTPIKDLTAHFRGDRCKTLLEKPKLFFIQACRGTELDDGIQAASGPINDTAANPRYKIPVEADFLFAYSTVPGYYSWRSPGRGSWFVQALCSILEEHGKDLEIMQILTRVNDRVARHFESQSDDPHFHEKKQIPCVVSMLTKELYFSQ
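buffer or medium = Zinc-free HEPES/NaCl buffer, pH 7.4 | material = Procaspase-7 triple mutant (PC-7 D3A) | input = 2 µM procaspase-7 mutant as dispensed | signal = Epi-absorbance of released pNA at 405 nm, two timepoints | timing = 1 h preincubation, 2 h reaction | replicates = singlicate compound testing | evaluation = % activation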
MsrA inh = bovine MsrA inhibition; AID 651718; purified bovine MsrA, absorbance read-out; inhibition, % at 15.5 µM; actives 0.75% (n = 360,000);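 further: 0% = vehicle wells with enzyme and 100% = reference inhibitor wells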
procasp3 activ = procaspase-3 (human) activation. P42574. recombinant procaspase-3 D3A, Ac-DEVD-pNA absorbance 405 nm. AID 463141. actives 0.11% (n = 330,000). activation, % at 8.5 µM;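 active means activation above the mean of all tested compounds plus 3 SD, cut at about 21% in these data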;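 further: 0% = DMSO alone and 100% = DMSO wells spiked with extra 5 µM PC-3 D3A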
Target sequence (P42574 whole entry D9A/D28A/D175A): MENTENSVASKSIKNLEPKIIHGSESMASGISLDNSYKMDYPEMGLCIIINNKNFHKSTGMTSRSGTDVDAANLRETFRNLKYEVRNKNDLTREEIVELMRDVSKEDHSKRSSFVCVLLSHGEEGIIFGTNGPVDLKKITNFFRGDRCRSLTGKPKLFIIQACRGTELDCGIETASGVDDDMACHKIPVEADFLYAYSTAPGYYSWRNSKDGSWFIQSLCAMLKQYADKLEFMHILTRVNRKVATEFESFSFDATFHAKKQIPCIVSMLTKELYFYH
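Evaluation: percent activation relative to control range; Material: Procaspase-3 D3A mutant, all three cleavage aspartates alanine; Compound: single dose, 8.5 µM nominal compound, 0.8% DMSO; Replication: one well per compound; Signal: absorbance at 405 nm, 0 and 120 min; Schedule: 1 h preincubation plus 2 h reaction at 25 °C.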
bovine MsrA act = bovine methionine sulfoxide reductase A activation; purified bovine MsrA, absorbance read-out; activation, % at 10.6 µM; actives 0.3% (n = 360,000); in the data active means activation above about 7.5%;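 further: 0% = vehicle and 100% = reference activator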
MsrA conf = bovine MsrA inhibition, confirmed; actives 41% (n = 2,300); inhibition, % at 15.5 µM; purified bovine MsrA, absorbance read-out; shares compounds with MsrA inh;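 further: coupled to thioredoxin reductase with NADPH and selenocystamine and DMSO as substrate; 0% = vehicle only and 100% = full effect of reference inhibitor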
* marks the source's active call; other numbers are inactive results; . = not tested or not shown. Unless noted, no stated cut-off is given here; in the data, active means inhibition above about 4.5%; inactive means the rest.

SMILES	proCasp7 act	MsrA inh	procasp3 activ	bovine MsrA act	MsrA conf
S=c1[nH]nc(-c2ccncc2)n1/N=C/C=C/c1ccco1	4	7.1*	1	-5	4.9*
O=C(CN1C(=O)S/C(=C\c2cccs2)C1=O)Nc1ccc(O)cc1C(=O)O	-15	5.1*	-6	-12	4
CC(=O)COc1ccc2oc(=O)cc(-c3cc4ccccc4o3)c2c1	6	13*	1	-3	12*
COCc1[nH]nc2c1C(c1ccc(C)cc1)NC2=O (stereo not given)	.	0	.	.	.
Cc1ccc(/C=N/NC(=O)c2nnn(-c3nonc3N)c2-c2ccc3c(c2)OCO3)s1	-4	5.0*	-11	-5	4.6*
CC[n+]1c(/C=C(\C)OC)sc2ccccc21	.	5.8*	.	-12	5.0*
CC1Cc2ccccc2N1C(=O)c1cnc2ccccn2c1=O (stereo not given)	4	2	9	-4	.
C=CCN=C1NC(c2ccccc2C(F)(F)F)C(C(=O)OC)=C(C)N1Cc1cccc(C(F)(F)F)c1 (stereo not given)	.	-1	.	.	.
O=C(Nc1nc2ccc(S(=O)(=O)N3CCOCC3)cc2s1)c1cccs1	-6	5.6*	-1	-2	4
Cc1ccc(S(=O)(=O)N2CCN(C(=O)N3CCOCC3)C2C(C)C)cc1 (stereo not given)	3	2	1	-2	.
C[C@H](O)[C@@H]1C(=O)N2CCc3c([nH]c4cccc(-c5ccccc5)c34)[C@@H]2C[C@@H]1N(C)C(=O)c1ccco1	.	-1	.	.	.
O=C(Nc1nnc(/C=C/c2ccccc2)s1)c1ccco1	10	5.8*	0	-6	4
Cc1cc(N2CCOCC2)ccc1/C=C1\NC(=O)N(CC(=O)Nc2ccccc2C)C1=O	-6	0	7	-7	.
O=C(N/C(=C/c1ccc(Cl)cc1)c1nc2ccccc2[nH]1)c1ccco1	-7	4	-2	-7	.
COc1ccc(-c2cscc2N)cc1	.	-1	.	.	.
CCC1S/C(=N/N=C/c2cccs2)NC1=O (stereo not given)	2	6.2*	4	-8	5.5*
C=CCOc1ccccc1C1C2=C(CC(C)(C)CC2=O)Nc2c1c(=O)n(C)c(=O)n2C (stereo not given)	-1	0	-3	-2	.
Cc1oc2c(CN3CCOCC3)c(O)ccc2c(=O)c1-c1ccc(Cl)cc1	15	5.3*	2	-11	1
CCN(CC)c1ccc(/C=N/NC(=O)c2cccc(S(=O)(=O)N3CCOCC3)c2)c(O)c1	-2	4	18	-3	.
Cc1cc(C)nc(N/N=C/c2ccc(N3CCOCC3)cc2)n1	5	6.6*	-5	-11	6.1*
CCSc1n[nH]c(=O)n1C	.	0	.	.	.
CCC(=O)/C=C1/Sc2ccc(OC)cc2N1CCO	6	4	-6	-5	.
COc1ccc(-n2c(CSc3ccc(Cl)cc3)n[nH]c2=S)cc1	.	0	.	.	.
CCOC(=O)C1=C(C(=O)OCC)C2N(Cc3ccc(Br)cc3)c3ccccc3[C@@]23C[C@@H](C(=O)OC)N(S(=O)(=O)c2ccc(Br)cc2)C3=N1 (stereo not given in full)	.	-1	.	.	.
CCN(CC)C(=O)COc1ccc2c3c(c(=O)oc2c1C)CCCC3	-5	1	4	-4	.
SMILES	proCasp7 act	MsrA inh	procasp3 activ	bovine MsrA act	MsrA conf
Cc1ccccc1NC1=C/C(=N\S(=O)(=O)c2ccc(C(=O)O)cc2)c2ccccc2C1=O	4	19*	-6	-2	21*
O=C(N/N=C/c1ccc(N2CCOCC2)cc1)c1ccc(NS(=O)(=O)c2cccs2)cc1	-4	6.8*	-4	-7	6.4*
Cc1cccn2c(=O)nc(SCC(=O)N3CC(C)OC(C)C3)nc12 (stereo not given)	1	5.5*	5	-5	2
O=C(NCC1CCCO1)C(=O)N/N=C/c1ccc(O)c(Cl)c1 (stereo not given)	2	5.3*	0	-6	4
S=c1[nH]nc(C2CCCCC2)n1/N=C/c1ccccc1Br	-16	13*	-9	-2	12*
COC(=O)[C@]12C[C@H](CC(=O)NCc3ccc(OC)c(OC)c3)C(=O)N(CCC3=CCCCC3)C1=C[C@H](C(C)(C)C)O[C@@H]2C	.	0	.	.	.
C[n+]1ccccc1/C=C/c1ccc(C#N)cc1	5	6.5*	-8	-2	5.6*
Cc1cc2c(c(=O)o1)[C@@]1(C(=O)N(C)c3c(Br)cccc31)C1=C(CCCC1=O)O2	.	0	.	.	.
O=C(N/N=C/c1cccs1)c1ccc(NC(=O)c2ccccc2Cl)cc1	15	4.8*	2	-4	4
COc1cc(C(=O)NN=Cc2ccc(N(C)C)cc2)cc(OC)c1OC	.	5.1*	.	-5	5.1*
CC1CCc2c(sc(NC(=O)c3cccs3)c2C(=O)O)C1 (stereo not given)	-6	1	-8	-1	.
COc1ccc(C(=O)N/N=C/c2sc(=O)n(Cc3cccc(C(=O)O)c3)c2Cl)cc1	-22	9.0*	-9	-3	5.6*
COc1ccccc1/C=N/NC(=O)c1sc(C)nc1C	-4	5.1*	-4	-6	1
CC(=O)N1N=C(c2ccccc2)CC1c1cccs1 (stereo not given)	.	1	.	2	.
O=C(N/N=C/c1ccc2c(c1)OCO2)c1ccc(NS(=O)(=O)c2cccs2)cc1	2	5.7*	3	-8	7.5*
C[C@@H]1ON(C)[C@H]2C[C@H]3c4[nH]c5c(-c6cc(Cl)cc(Cl)c6)cccc5c4CCN3C(=O)[C@@H]12	.	-1	.	.	.
CN1/C(=C\C=O)C(C)(C)c2ccccc21	4	6.8*	3	-1	6.0*
Cc1c(OCc2ccc(C(=O)O)o2)ccc2c3c(c(=O)oc12)CCC3	3	4.8*	12	-3	0
CCCCNC(=O)C[C@H]1C[C@@]2(C(=O)OC)C(=C[C@H](C(C)(C)C)O[C@@H]2C)N(Cc2ccc3c(c2)OCO3)C1=O	.	0	.	.	.
Cc1c(C(=O)N/N=C/c2cccs2)nc2ccccn12	4	6.6*	-5	-1	6.4*
CN(C)c1ccc(/C=N/NC(=O)c2ccc3c(c2)OCO3)cc1	.	6.9*	.	-5	5.5*
CN1OC[C@@H]2CN(C(=S)Nc3cc(C(F)(F)F)cc(C(F)(F)F)c3)[C@H](c3ccccc3Br)C[C@@H]21	.	2	.	.	.
CN1CCc2c(sc3c2C(=O)NC(c2cn(Cc4ccccc4)c4ccccc24)N3)C1 (stereo not given)	-8	5.5*	-6	-8	0
COc1cc(/C=N/NC(=O)[C@H](Cc2c[nH]c3ccccc23)NC(=O)OCC(C)C)cc([N+](=O)[O-])c1O	-3	6.4*	-3	-7	4

Source: PubChem BioAssay (The Scripps Research Institute Molecular Screening Center)
